Compound activity deposited in PubChem BioAssay by several laboratories.
Rows were chosen to be rich in hits. Some 1.5% of all compounds tested hit in one or more screens of this group.
NSD2 HMT inh = NSD2 histone methyltransferase inhibitors, primary screen, biochemical, AlphaScreen, single concentration, set 2; Histone-lysine N-methyltransferase NSD2 (Homo sapiens), O96028; NSD2 peptide methylation, 120 min; inhibition, % at 12.5 µM; actives 0.54% (n = 310,000); in the data active = inhibition above about 50%
Target sequence (O96028 whole entry, looked up): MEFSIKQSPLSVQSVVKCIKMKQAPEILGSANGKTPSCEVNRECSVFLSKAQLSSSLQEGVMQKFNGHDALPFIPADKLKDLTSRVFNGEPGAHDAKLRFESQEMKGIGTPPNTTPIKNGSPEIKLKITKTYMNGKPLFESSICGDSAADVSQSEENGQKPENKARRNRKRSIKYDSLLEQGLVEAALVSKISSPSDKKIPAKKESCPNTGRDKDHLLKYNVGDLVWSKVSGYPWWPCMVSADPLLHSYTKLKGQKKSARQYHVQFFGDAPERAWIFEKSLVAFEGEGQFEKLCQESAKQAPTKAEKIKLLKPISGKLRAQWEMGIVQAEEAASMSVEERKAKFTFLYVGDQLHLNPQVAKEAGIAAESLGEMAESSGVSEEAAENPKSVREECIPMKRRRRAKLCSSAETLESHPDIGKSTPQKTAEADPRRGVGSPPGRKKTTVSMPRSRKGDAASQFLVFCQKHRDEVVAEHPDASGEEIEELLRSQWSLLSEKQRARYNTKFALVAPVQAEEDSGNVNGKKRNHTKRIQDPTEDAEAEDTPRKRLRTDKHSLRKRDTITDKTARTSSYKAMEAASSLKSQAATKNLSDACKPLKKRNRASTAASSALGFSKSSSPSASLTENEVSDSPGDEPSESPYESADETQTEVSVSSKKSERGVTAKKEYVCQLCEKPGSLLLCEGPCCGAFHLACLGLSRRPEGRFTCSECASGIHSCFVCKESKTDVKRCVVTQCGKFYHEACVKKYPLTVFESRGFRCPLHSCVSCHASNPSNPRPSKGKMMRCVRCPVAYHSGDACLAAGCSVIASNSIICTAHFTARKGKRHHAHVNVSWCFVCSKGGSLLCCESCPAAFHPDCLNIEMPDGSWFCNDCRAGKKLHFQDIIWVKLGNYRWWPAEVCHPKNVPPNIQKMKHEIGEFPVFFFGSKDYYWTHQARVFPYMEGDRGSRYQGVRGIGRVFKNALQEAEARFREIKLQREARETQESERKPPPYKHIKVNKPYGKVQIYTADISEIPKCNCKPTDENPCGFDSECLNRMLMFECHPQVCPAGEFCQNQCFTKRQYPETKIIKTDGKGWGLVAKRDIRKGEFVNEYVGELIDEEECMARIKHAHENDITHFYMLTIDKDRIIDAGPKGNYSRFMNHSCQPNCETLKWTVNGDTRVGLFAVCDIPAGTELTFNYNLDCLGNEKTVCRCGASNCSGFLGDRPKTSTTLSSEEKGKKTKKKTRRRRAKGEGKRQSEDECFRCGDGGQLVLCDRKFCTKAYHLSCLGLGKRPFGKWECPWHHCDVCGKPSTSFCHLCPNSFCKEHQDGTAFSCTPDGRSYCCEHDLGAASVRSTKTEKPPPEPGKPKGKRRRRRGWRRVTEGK
DNMT1 block = human DNMT1 methyltransferase inhibitors, primary screen, biochemical, molecular beacon, fluorescence, HinP1I cleavage, uHTS. AID 588458, 2011. DNA (cytosine-5)-methyltransferase 1 (Homo sapiens), P26358. inhibition (reported as % activation of signal), % at 10 µM. actives 0.83% (n = 360,000); in the data active = inhibition above about 50%
CASP6 VEID inh = human caspase-6 inhibitors, primary screen, biochemical, VEID-R110 fluorescence, single point, set 2. AID 686996, 2013. inhibition, % at 12.5 µM. actives 0.53% (n = 350,000). purified caspase-6, Z-VEID-R110 cleavage fluorescence;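 active = mean inhibition across replicates at least about 35%, with every replicate also reaching that limit, limit read from the data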
HCV NS3 hel inh = inhibitors of HCV NS3 helicase, primary screen, biochemical, Cy5 molecular beacon fluorescence | Hepatitis C virus NS3 helicase | NS3 helicase DNA unwinding | inhibition, % at 10.9 µM | actives 0.56% (n = 290,000) | AID 1800, 2009;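 active = inhibition above the mean of all tested compounds plus 3 SD, set per campaign, cut at about 35% in these data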
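Test system: hepatitis C virus NS3 helicase domain fragment enzyme. Also added: annealed dual-labelled DNA beacon duplex, ATP-started. Timing: 60 min unwinding reaction at 25 °C after ATP addition. Technique: Cy5 fluorescence. Measure: % inhibition of unwinding.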
DNMT1 interf DR = spectral interference with molecular beacon fluorescence, dose response, artefact control for DNMT1 inhibitor project, biochemical, fluorescent molecular beacon; IC50, µM; AID 602382, 2012; 200 tested, under 10 active; spectral interference counter-screen; shares compounds with DNMT1 block
DNMT1 inh conf = DNMT1 methyltransferase inhibitor retest, confirmation, biochemical, molecular beacon, fluorescence, single concentration; DNMT1 molecular beacon HinP1I cleavage; actives 8% (n = 2,300); inhibition, % at 10 µM; shares compounds with DNMT1 block;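 active = average inhibition of at least 30% in the single-concentration confirmation test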
DNMT1 interf = counter-screen for DNMT1 inhibitors: spectral interference. shares compounds with DNMT1 block. DNMT1 molecular beacon spectral interference counterscreen, fluorescence 485/520. activation (fluorescence interference), % at 10 µM. actives 1% (n = 2,300);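 active = activation of at least 30% at 10 µM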;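 also: DNMT1 catalytic domain with a HinP1I cleavage step and a FAM/dabcyl DNA beacon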
CASP1 counter = human caspase-1 inhibitors, dose response, selectivity assay for caspase-6 inhibitor project, biochemical, Z-YVAD-R110 fluorescence, cherry-pick, set 2; shares compounds with CASP6 VEID inh; purified caspase-1, Z-YVAD-R110 cleavage fluorescence; activity change, negative = inhibition, % at 35 µM; 100 tested, under 10 active;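 active = compounds lowering fluorescence whose fitted half-maximal concentration is no more than twice their top tested dose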
AlphaScreen art = AlphaScreen signal interference with preloaded methylated product, dose response, artefact control for NSD2 inhibitor project, biochemical, cherry-picked samples. shares compounds with NSD2 HMT inh. AlphaScreen artifact counterscreen, preloaded methylated H4 peptide. AC35, µM (series often up to 10 µM). actives 9.4% (n = 1,500)
Of the large screens only hits and unclear results are named; the others gave an inactive call (follow-up assays come after a bar, where shown). Unless noted, no rule for the calls is given here.

CCCc1cc(=O)n2[nH]c(-c3ccc(Cl)cc3)cc2n1	none
Cc1ccn2c(=O)nc(SCC(=O)N3CCCC3)nc2c1	none (no result: HCV NS3 hel inh)
COc1ccc(S(=O)(=O)N(C)C[C@@H]2Oc3ccc(NS(=O)(=O)c4ccc(C)cc4)cc3C(=O)N([C@H](C)CO)C[C@@H]2C)cc1	none (no result: NSD2 HMT inh, DNMT1 block, HCV NS3 hel inh)
O=C(Nc1cnn(C23CC4CC(CC(C4)C2)C3)c1)c1cnn2c(C(F)(F)F)cc(-c3ccco3)nc12	DNMT1 block 58 (no result: NSD2 HMT inh) | DNMT1 inh conf inactive | DNMT1 interf inactive
O=C(O)c1ccc(NS(=O)(=O)c2ccc3c(c2)C2C=CCC2C(c2ccccc2F)N3)cc1 (stereo not drawn)	NSD2 HMT inh 159, DNMT1 block 62, CASP6 VEID inh 47 | DNMT1 interf DR inactive | DNMT1 inh conf inactive | DNMT1 interf inactive | AlphaScreen art inactive
COc1ccc(Nc2ccc(OC)cc2)cc1	DNMT1 block 56 (no result: NSD2 HMT inh) | DNMT1 inh conf inactive | DNMT1 interf inactive
COC(=O)C1=C2CC[C@H](CO)NC(=O)N[C@H](Cc3ccccc3)C(=O)NCc3cn(nn3)C[C@H](Cc3ccccc3)NC(=O)c3oc(c(C(=O)OC)c3C(=O)OC)CC[C@H](CO)NC(=O)N[C@H](Cc3ccccc3)C(=O)NCc3cn(nn3)C[C@H](Cc3ccccc3)NC(=O)C(=C1C(=O)OC)O2	none (no result: NSD2 HMT inh, DNMT1 block, HCV NS3 hel inh)
O=P(c1ccccc1)(c1ccccc1)c1cc(S(=O)(=O)O)ccc1O	DNMT1 block 83, CASP6 VEID inh 77 | DNMT1 inh conf inactive | DNMT1 interf inactive | CASP1 counter inactive
O=C(O)CNS(=O)(=O)c1ccc2c3c(cccc13)C(=O)N2	none
Cn1cccc1/C=C1\SC(=S)N(NC(=O)c2ccccc2O)C1=O	none (no result: NSD2 HMT inh)
CC1=NOC(=O)/C1=C\c1ccc(-c2ccc(Cl)c(C(=O)O)c2)o1	NSD2 HMT inh 84, DNMT1 block 82 | DNMT1 inh conf inactive | DNMT1 interf inactive | AlphaScreen art inactive
CC(C)NC(=O)N(C)C[C@@H]1Oc2c(NC(=O)c3cnccn3)cccc2C(=O)N([C@@H](C)CO)C[C@H]1C	none (no result: NSD2 HMT inh, DNMT1 block, HCV NS3 hel inh)
C[C@H](NC(=O)[C@@H]1[C@@H](CO)[C@@H]2Cn3c(cccc3=O)[C@H]1N2Cc1ccccc1)c1ccccc1	none (no result: NSD2 HMT inh, DNMT1 block, HCV NS3 hel inh)
O=C(O)CCN1C(=O)/C(=C/c2ccc(-c3nc4ccccc4s3)o2)SC1=S	DNMT1 block 99 (no result: CASP6 VEID inh) | DNMT1 interf DR inactive | DNMT1 inh conf 47 | DNMT1 interf inactive
O=C(/C=C/c1ccco1)Nc1scc(-c2ccccc2)c1C(=O)O	NSD2 HMT inh 103, DNMT1 block 82, CASP6 VEID inh 44 | DNMT1 inh conf inactive | DNMT1 interf inactive | AlphaScreen art inactive
COc1ccc(N2Cc3cccc(C(=O)NC(C)CCc4ccco4)c3C2=O)cc1 (stereo not drawn)	DNMT1 block 77 (no result: NSD2 HMT inh) | DNMT1 inh conf inactive | DNMT1 interf inactive
O=[N+]([O-])c1ccc(/C=N/Nc2nc(N3CCCCCC3)nc(N3CCCCCC3)n2)o1	DNMT1 block 66 (no result: CASP6 VEID inh) | DNMT1 inh conf inactive | DNMT1 interf inactive
O=C(Nc1ccc2nn(-c3ccccc3)nc2c1)c1ccco1	none (no result: CASP6 VEID inh)
CC(=O)NC(CC(=O)NC(C)c1ccc(Cl)cc1Cl)c1ccccc1 (stereo not drawn)	DNMT1 block 68 | DNMT1 inh conf inactive | DNMT1 interf inactive
CC1(CC(=O)N/N=C/c2cc([N+](=O)[O-])c(O)cc2O)OCCO1	NSD2 HMT inh 60, DNMT1 block 69, CASP6 VEID inh 69 | DNMT1 inh conf inactive | DNMT1 interf inactive | AlphaScreen art inactive
COc1ccc2c3c(cccc13)N(C)N=C2C	NSD2 HMT inh 72, DNMT1 block 93 (no result: CASP6 VEID inh) | DNMT1 inh conf inactive | DNMT1 interf inactive | AlphaScreen art inactive
O=C(O)c1cccc(-n2cccc2/C=C2/SC(=O)N(CC(=O)N3CCCC3)C2=O)c1	NSD2 HMT inh 61, DNMT1 block 70, CASP6 VEID inh 40 | DNMT1 inh conf inactive | DNMT1 interf inactive | AlphaScreen art inactive
COC(=O)CSc1cc(C)nc2ccc(OC)cc12	none (no result: CASP6 VEID inh)
CN(C)C(=O)[C@@H]1[C@@H](CO)[C@@H]2Cn3c(ccc(C4=CCCCC4)c3=O)[C@H]1N2Cc1ccccc1	none (no result: NSD2 HMT inh, DNMT1 block, HCV NS3 hel inh)
Cc1ccccc1Nc1nnc(SCC(=O)NC(=O)Nc2ccc3c(c2)OCCO3)s1	none (no result: DNMT1 block, CASP6 VEID inh)
Cc1ccc(NCC(=O)N/N=C\c2cccc(O)c2)cc1	DNMT1 block 58 (no result: CASP6 VEID inh) | DNMT1 inh conf inactive | DNMT1 interf inactive
O=C(NCCCO)c1ccc2nc(-c3ccco3)c(-c3ccco3)nc2c1	NSD2 HMT inh 107, CASP6 VEID inh 55 | DNMT1 inh conf inactive | DNMT1 interf inactive | AlphaScreen art inactive
Cc1nn(Cc2ccccc2Cl)c(Cl)c1/C=C/C(=O)OCC(=O)NC1CCS(=O)(=O)C1 (stereo not drawn)	none
O=C(c1cccnc1)N1CC(=O)N2[C@H](C1)[C@@H](c1ccc(/C=C/c3ccccc3)cc1)[C@@H]2CO	none (no result: NSD2 HMT inh, DNMT1 block, HCV NS3 hel inh)
CN(C)C1CCCCC=CC(=O)NC1 (stereo not drawn)	DNMT1 block 52 (no result: HCV NS3 hel inh) | DNMT1 inh conf inactive | DNMT1 interf inactive
Cc1cccc2c(N=NC(=O)c3ccc(NS(=O)(=O)c4cccs4)cc3)c(O)[nH]c12	NSD2 HMT inh 64, DNMT1 block 87 (no result: HCV NS3 hel inh) | DNMT1 inh conf inactive | DNMT1 interf inactive | AlphaScreen art inactive
C/C=C/c1cnc2c(c1)C(=O)N([C@@H](C)CO)C[C@@H](C)[C@@H](CN(C)C(=O)Nc1ccc(F)cc1)O2	none (no result: NSD2 HMT inh, DNMT1 block, HCV NS3 hel inh)
CCNC(=O)C[C@@H]1CC[C@@H]2[C@@H](COc3ccc(NC(=O)c4cccs4)cc3C(=O)N2C)O1	none (no result: NSD2 HMT inh, DNMT1 block, HCV NS3 hel inh)
Cc1cccn2c(=O)c(/C=C(\C#N)C(=O)NCc3ccco3)c(N3CCOCC3)nc12	none
O=C(NNc1cc(N2CCCC2)nc(N2CCCC2)n1)c1ccc([N+](=O)[O-])cc1	NSD2 HMT inh 89, DNMT1 block 56 | DNMT1 inh conf inactive | DNMT1 interf inactive | AlphaScreen art inactive
CC(=O)c1ccc(S(=O)(=O)Nc2cccc(-n3cnnn3)c2)cc1	NSD2 HMT inh 115, DNMT1 block 100, CASP6 VEID inh 56 | DNMT1 inh conf inactive | DNMT1 interf inactive | AlphaScreen art inactive
